Experimental data as given in ChEMBL document CHEMBL1153058, “Cycloaspeptides F and G, Cyclic Pentapeptides from a Cordyceps-colonizing isolate of Isaria farinosa” (2009).
Where a SMILES comes first, the peptide text is derived from it. [ ]: non-standard residue; d: D form. The star is where a group is joined. βGlc = OC[C@H]1O[C@@H](*)[C@H](O)[C@@H](O)[C@@H]1O; NMeY = CN[C@@H](Cc1ccc(O)cc1)C(=O)O; NMeF = CN[C@@H](Cc1ccccc1)C(=O)O; 2Abz = Nc1ccccc1C(=O)O

Key:
[1] = system: MCF7; experiment: Cytotoxicity against human MCF7 cells after 48 hrs by MTT assay; assay type: functional; details: MCF7, 48 h
In short: (§1)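 MTT assay: 10^4 cells per well, attached overnight. Cells exposed for 4 h at 37 °C, 5% CO2, to compound serially diluted in medium from a 10 mg/mL DMSO stock, vehicle 0.2% DMSO. Medium then replaced with fresh DMEM and growth continued 48 h. MTT 0.5 mg/mL added for 3 h in the dark, formazan dissolved in DMSO, absorbance read at 540 nm. GI50 derived.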

[2] = system: HeLa; experiment: Cytotoxicity against human HeLa cells after 48 hrs by MTT assay; assay type: functional; in short: as §1

Compound	GI50 [1]	GI50 [2]
CC(C)C[C@@H]1NC(=O)[C@H](Cc2ccccc2)NC(=O)[C@H](C)NC(=O)c2ccccc2NC(=O)[C@H](Cc2ccc(O)cc2)N(C)C1=O [cycloaspeptide C] (cyclo([2Abz]AFL[NMeY]))	31.9 µM	> 63.4 µM
CC(C)C[C@@H]1NC(=O)[C@H](Cc2ccccc2)N(C)C(=O)[C@H](C)NC(=O)c2ccccc2NC(=O)[C@H](Cc2ccc(O)cc2)N(C)C1=O [CYCLOASPEPTIDE A] (cyclo([2Abz]A[NMeF]L[NMeY]))	23.4 µM	31.2 µM
CC(C)C[C@@H]1NC(=O)[C@H](Cc2ccc(O)cc2)N(C)C(=O)[C@H](C)NC(=O)c2ccccc2NC(=O)[C@H](Cc2ccc(O)cc2)N(C)C1=O [Cycloaspeptide G] (cyclo([2Abz]A[NMeY]L[NMeY]))	15.2 µM	30.4 µM
CC(C)C[C@@H]1NC(=O)[C@H](Cc2ccccc2)N(C)C(=O)[C@H](C)NC(=O)c2ccccc2NC(=O)[C@H](Cc2ccc(O[C@@H]3O[C@H](CO)[C@@H](O)[C@H](O)[C@H]3O)cc2)N(C)C1=O [Cycloaspeptide F] (cyclo([2Abz]A[NMeF]L[NMeY](βGlc)))	18.7 µM	49.8 µM
CS[C@]1(CO)C(=O)N(C)[C@](Cc2ccccc2)(SC)C(=O)N1C [BISDETHIODI(METHYLTHIO)HYALODENDRIN]	113 µM	> 113 µM
O=c1[nH]cc(F)c(=O)[nH]1 [FLUOROURACIL]	15 µM	10 µM
